Measured values published in ChEMBL document CHEMBL3860041, “Synthesis, biological evaluation and molecular modeling study of some new methoxylated 2-benzylthio-quinazoline-4(3H)-ones as nonclassical antifolates” (Bioorg Med Chem Lett, 2016).

How the values were obtained:
[1] = target: T1, Dihydrofolate reductase (Bos taurus, UniProt P00376); assay: Inhibition of bovine liver DHFR preincubated for 2 mins followed by addition of FH2 as substrate and NADPH
T1 sequence (P00376 whole entry): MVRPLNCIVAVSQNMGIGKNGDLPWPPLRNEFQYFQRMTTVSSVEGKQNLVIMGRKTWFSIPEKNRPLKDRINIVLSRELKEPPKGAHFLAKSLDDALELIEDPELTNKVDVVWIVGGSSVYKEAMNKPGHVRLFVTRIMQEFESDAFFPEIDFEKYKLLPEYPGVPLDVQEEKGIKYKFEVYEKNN

[2] = Growth inhibition of human RPMI8226 cells at 10 uM after 48 hrs by SRB assay relative to control; format: functional; conditions: RPMI-8226, 48 h, read-out: GI
Summary of the method: (§1)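 NCI 60-cell-line panel, nine tumor subpanels; compounds tested at a single dose of 10 μM in the primary screen.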

[3] = Growth inhibition of human HOP92 cells at 10 uM after 48 hrs by SRB assay relative to control; format: functional; conditions: HOP-92, 48 h, read-out: GI; summary of the method: as §1
[4] = Growth inhibition of human NCI-322M cells at 10 uM after 48 hrs by SRB assay relative to control; format: functional; conditions: read-out: GI; summary of the method: as §1
[5] = Growth inhibition of human NCI-H460 cells at 10 uM after 48 hrs by SRB assay relative to control; format: functional; conditions: NCI-H460, 48 h, read-out: GI; summary of the method: as §1
[6] = Growth inhibition of human NCI-H522 cells at 10 uM after 48 hrs by SRB assay relative to control; format: functional; conditions: NCI-H522, 48 h, read-out: GI; summary of the method: as §1
[7] = Growth inhibition of human HCC2998 cells at 10 uM after 48 hrs by SRB assay relative to control; format: functional; conditions: HCC 2998, 48 h, read-out: GI; summary of the method: as §1
[8] = Growth inhibition of human HCT15 cells at 10 uM after 48 hrs by SRB assay relative to control; format: functional; conditions: HCT-15, 48 h, read-out: GI; summary of the method: as §1
[9] = Growth inhibition of human HT-29 cells at 10 uM after 48 hrs by SRB assay relative to control; format: functional; conditions: HT-29, 48 h, read-out: GI; summary of the method: as §1
[10] = Growth inhibition of human KM12 cells at 10 uM after 48 hrs by SRB assay relative to control; format: functional; conditions: KM12, 48 h, read-out: GI; summary of the method: as §1
[11] = Growth inhibition of human SW620 cells at 10 uM after 48 hrs by SRB assay relative to control; format: functional; conditions: SW-620, 48 h, read-out: GI
Summary of the method: (§2)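 Primary screen across the full NCI 60 human tumour cell line panel, which covers nine tumour subpanels. A single dose of 10 μM was applied to each line, and growth was recorded for each cell line.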

[12] = Growth inhibition of human SF295 cells at 10 uM after 48 hrs by SRB assay relative to control; format: functional; conditions: SF-295, 48 h, read-out: GI; summary of the method: as §1
[13] = Growth inhibition of human SF539 cells at 10 uM after 48 hrs by SRB assay relative to control; format: functional; conditions: SF-539, 48 h, read-out: GI; summary of the method: as §1
[14] = Growth inhibition of human U251 cells at 10 uM after 48 hrs by SRB assay relative to control; format: functional; conditions: U-251, 48 h, read-out: GI; summary of the method: as §2
[15] = Growth inhibition of human M14 cells at 10 uM after 48 hrs by SRB assay relative to control; format: functional; conditions: M14, 48 h, read-out: GI; summary of the method: as §1
[16] = Growth inhibition of human SK-MEL-28 cells at 10 uM after 48 hrs by SRB assay relative to control; format: functional; conditions: SK-MEL-28, 48 h, read-out: GI; summary of the method: as §2
[17] = Growth inhibition of human UACC62 cells at 10 uM after 48 hrs by SRB assay relative to control; format: functional; conditions: UACC-62, 48 h, read-out: GI; summary of the method: as §2
[18] = Growth inhibition of human IGROV1 cells at 10 uM after 48 hrs by SRB assay relative to control; format: functional; conditions: IGROV-1, 48 h, read-out: GI; summary of the method: as §1
[19] = Growth inhibition of human OVCAR3 cells at 10 uM after 48 hrs by SRB assay relative to control; format: functional; conditions: OVCAR-3, 48 h, read-out: GI; summary of the method: as §1
[20] = Growth inhibition of human OVCAR8 cells at 10 uM after 48 hrs by SRB assay relative to control; format: functional; conditions: OVCAR-8, 48 h, read-out: GI; summary of the method: as §1
[21] = Growth inhibition of human Caki1 cells at 10 uM after 48 hrs by SRB assay relative to control; format: functional; conditions: CAKI-1, 48 h, read-out: GI; summary of the method: as §1
[22] = Growth inhibition of human PC3 cells at 10 uM after 48 hrs by SRB assay relative to control; format: functional; conditions: PC-3, 48 h, read-out: GI; summary of the method: as §1
[23] = Growth inhibition of human MCF7 cells at 10 uM after 48 hrs by SRB assay relative to control; format: functional; conditions: MCF7, 48 h, read-out: GI; summary of the method: as §1
[24] = Growth inhibition of human MDA-MB-231 cells at 10 uM after 48 hrs by SRB assay relative to control; format: functional; conditions: MDA-MB-231, 48 h, read-out: GI; summary of the method: as §1

Structure (SMILES)	IC50 [1] [nM]	inhibition of growth at 10 µM [2] [%]	inhibition of growth at 10 µM [3] [%]	inhibition of growth at 10 µM [4] [%]	inhibition of growth at 10 µM [5] [%]	inhibition of growth at 10 µM [6] [%]	inhibition of growth at 10 µM [7] [%]	inhibition of growth at 10 µM [8] [%]	inhibition of growth at 10 µM [9] [%]	inhibition of growth at 10 µM [10] [%]	inhibition of growth at 10 µM [11] [%]	inhibition of growth at 10 µM [12] [%]	inhibition of growth at 10 µM [13] [%]	inhibition of growth at 10 µM [14] [%]	inhibition of growth at 10 µM [15] [%]	inhibition of growth at 10 µM [16] [%]	inhibition of growth at 10 µM [17] [%]	inhibition of growth at 10 µM [18] [%]	inhibition of growth at 10 µM [19] [%]	inhibition of growth at 10 µM [20] [%]	also measured
COc1cc(CSc2nc3ccc(Cl)cc3c(=O)n2-c2ccccc2)cc(OC)c1OC	800	< 10	11.1	14.3	< 10	61.6	20	47.5	33	50.2	20.3	15.8	21.1	11.4	< 10	< 10	35.9	27.5	22.2	15.7	inhibition of growth at 10 µM [21]: 26.1%; inhibition of growth at 10 µM [22]: 26.8%; inhibition of growth at 10 µM [23]: 23.1%; inhibition of growth at 10 µM [24]: 37%
COc1ccc(-n2c(SCc3cc(OC)c(OC)c(OC)c3)nc3ccc(Cl)cc3c2=O)cc1	3000	33.8	42.9	< 10	10.3	16.7	< 10	19.3	17	18.7	< 10	16.7	12.7	< 10	< 10	< 10	33.9	16.3	< 10	13.7	inhibition of growth at 10 µM [21]: 33%; inhibition of growth at 10 µM [22]: 37.7%; inhibition of growth at 10 µM [23]: 15.6%; inhibition of growth at 10 µM [24]: 36.8%
COc1cc2nc(SCc3cc(OC)c(OC)c(OC)c3)n(-c3ccccc3OC)c(=O)c2cc1OC	800	28.8	34.2	14.9	16.6	< 10	< 10	24.6	33.4	45.9	23.6	26.2	10.1	13.2	23	21.1	27.5	16.9	51.8	15.4	inhibition of growth at 10 µM [21]: 57.1%; inhibition of growth at 10 µM [22]: 38.9%; inhibition of growth at 10 µM [23]: 23%; inhibition of growth at 10 µM [24]: 22.6%
